Assay [1] has as its system Mus musculus. The assay is described as follows: Hypolipidemic activity in high cholesterol diet fed ICR mouse assessed as reduction of HDL cholesterol level at 50 mg/kg/day, po after 12 hrs of last cholesterol challenge relative to control. Also noted: scale not given: the % may be the effect or the level left.
The test system of assay [2] is Mus musculus. The assay is described as follows: Hypolipidemic activity in high cholesterol diet fed ICR mouse assessed as reduction of total cholesterol level at 50 mg/kg, ip after 12 hrs of last cholesterol challenge relative to control. Format: functional. The arrangement: scale not given: the % may be the effect or the level left. Conditions: route intraperitoneal. In short, it runs like this:
(§1)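 Male ICR mice (24–27 g), six per group, were fed a high-cholesterol diet ad libitum for 6 days (1.0% cholesterol, 0.5% sodium cholate, 5% butter, 30% sucrose, 10% casein, 53.5% chow). Basal-diet mice served as controls. Dosing was 5 mL/kg and solutions were made fresh. Mice were fasted 12 h before sacrifice and bled periorbitally. Serum TC, HDL-C and TG were read on an analyzer, with LDL-C by Friedewald.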

The test system of assay [3] is Mus musculus. Briefly: Hypolipidemic activity in high cholesterol diet fed ICR mouse assessed as reduction of triglyceride level at 100 mg/kg/day, po after 12 hrs of last cholesterol challenge relative to control. The arrangement: scale not given: the % may be the effect or the level left.
Assay [4] deals with Mus musculus. The assay is described as follows: Hypolipidemic activity in ICR mouse assessed as decrease in Tyloxapol-induced triglyceride level at 50 mg/kg, ip administered 1 hr before Tyloxapol challenge and 22, 48 hrs after Tyloxapol challenge measured after 22 hrs relative to control. Format: functional. Also noted: scale not given: the % may be the effect or the level left. Particulars: route intraperitoneal. In short, it runs like this: (§2)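 Male ICR mice (24–27 g), groups of six. Hyperlipidemia induced by ip Tyloxapol (Triton WR 1339) 400 mg/kg in water. Drug given at 5 mL/kg 1 h before and 22 and 48 h after injection; vehicle controls. Blood drawn 22 h post-injection by periorbital bleeding. Serum total cholesterol, HDL-C and triglycerides measured on an automatic analyzer; LDL-C by the Friedewald equation. Values are % of the Tyloxapol group, mean ± SE.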

The test system of assay [5] is Mus musculus. Briefly: Hypolipidemic activity in ICR mouse assessed as decrease in Tyloxapol-induced total cholesterol level at 50 mg/kg, ip administered 1 hr before Tyloxapol challenge and 22, 48 hrs after Tyloxapol challenge measured after 22 hrs relative to control. Format: functional. The arrangement: scale not given: the % may be the effect or the level left. Particulars: route oral, in the assay text read “po administered” for “ip administered”. In outline:
as §2

The test system of assay [6] is Mus musculus. Briefly: Hypolipidemic activity in ICR mouse assessed as decrease in Tyloxapol-induced HDL-cholesterol level at 50 mg/kg, ip administered 1 hr before Tyloxapol challenge and 22, 48 hrs after Tyloxapol challenge measured after 22 hrs relative to control. Format: functional. Also noted: scale not given: the % may be the effect or the level left. Conditions: route oral, in the assay text read “po administered” for “ip administered”. In short, it runs like this:
as §2

Assay [7] deals with Mus musculus. Briefly: Hypolipidemic activity in high cholesterol diet fed ICR mouse assessed as reduction of LDL cholesterol level at 50 mg/kg/day, po after 12 hrs of last cholesterol challenge relative to control. Also noted: scale not given: the % may be the effect or the level left.
Assay [8] deals with Mus musculus. Briefly: Hypolipidemic activity in ICR mouse assessed as decrease in Tyloxapol-induced triglyceride level at 100 mg/kg, ip administered 1 hr before Tyloxapol challenge and 22, 48 hrs after Tyloxapol challenge measured after 22 hrs relative to control. Format: functional. The arrangement: scale not given: the % may be the effect or the level left. Particulars: route intraperitoneal. In short, it runs like this:
as §2

The subject of assay [9] is Mus musculus. Briefly: Hypolipidemic activity in ICR mouse assessed as decrease in Tyloxapol-induced LDL-cholesterol level at 50 mg/kg, ip administered 1 hr before Tyloxapol challenge and 22, 48 hrs after Tyloxapol challenge measured after 22 hrs relative to control. Format: functional. The arrangement: scale not given: the % may be the effect or the level left. Conditions: route oral, in the assay text read “po administered” for “ip administered”. In short, it runs like this:
as §2

Assay [10] has as its system Mus musculus. The assay is described as follows: Hypolipidemic activity in high cholesterol diet fed ICR mouse assessed as reduction of LDL cholesterol level at 100 mg/kg/day, po after 12 hrs of last cholesterol challenge relative to control. Also noted: scale not given: the % may be the effect or the level left.
Assay [11] concerns Mus musculus. The assay is described as follows: Hypolipidemic activity in ICR mouse assessed as decrease in Tyloxapol-induced HDL-cholesterol level at 100 mg/kg, ip administered 1 hr before Tyloxapol challenge and 22, 48 hrs after Tyloxapol challenge measured after 22 hrs relative to control. Format: functional. Also noted: scale not given: the % may be the effect or the level left. Conditions: route intraperitoneal. In short, it runs like this:
as §2

Assay [12] relates to Mus musculus. The assay is described as follows: Hypolipidemic activity in high cholesterol diet fed ICR mouse assessed as reduction of triglyceride level at 50 mg/kg/day, po after 12 hrs of last cholesterol challenge relative to control. The arrangement: scale not given: the % may be the effect or the level left.
Assay [13] deals with Mus musculus. The assay is described as follows: Hypolipidemic activity in ICR mouse assessed as decrease in Tyloxapol-induced LDL-cholesterol level at 100 mg/kg, ip administered 1 hr before Tyloxapol challenge and 22, 48 hrs after Tyloxapol challenge measured after 22 hrs relative to control. Format: functional. The arrangement: scale not given: the % may be the effect or the level left. Conditions: route oral, in the assay text read “po administered” for “ip administered”. In outline: as §2

Assay [14] relates to Mus musculus. Briefly: Hypolipidemic activity in high cholesterol diet fed ICR mouse assessed as reduction of total cholesterol level at 100 mg/kg/day, ip after 12 hrs of last cholesterol challenge relative to control. Format: functional. Also noted: scale not given: the % may be the effect or the level left. Conditions: route intraperitoneal. In short, it runs like this:
as §1

For assay [15], the system named is Mus musculus. The assay is described as follows: Hypolipidemic activity in ICR mouse assessed as decrease in Tyloxapol-induced total cholesterol level at 100 mg/kg, ip administered 1 hr before Tyloxapol challenge and 22, 48 hrs after Tyloxapol challenge measured after 22 hrs relative to control. Format: functional. Also noted: scale not given: the % may be the effect or the level left. Conditions: route oral, in the assay text read “po administered” for “ip administered”. In outline: as §2

Assay [16] concerns the target T1, 3-hydroxy-3-methylglutaryl-coenzyme A reductase (Schizosaccharomyces pombe 972h-, UniProt Q10283).
T1 sequence (Q10283 whole entry): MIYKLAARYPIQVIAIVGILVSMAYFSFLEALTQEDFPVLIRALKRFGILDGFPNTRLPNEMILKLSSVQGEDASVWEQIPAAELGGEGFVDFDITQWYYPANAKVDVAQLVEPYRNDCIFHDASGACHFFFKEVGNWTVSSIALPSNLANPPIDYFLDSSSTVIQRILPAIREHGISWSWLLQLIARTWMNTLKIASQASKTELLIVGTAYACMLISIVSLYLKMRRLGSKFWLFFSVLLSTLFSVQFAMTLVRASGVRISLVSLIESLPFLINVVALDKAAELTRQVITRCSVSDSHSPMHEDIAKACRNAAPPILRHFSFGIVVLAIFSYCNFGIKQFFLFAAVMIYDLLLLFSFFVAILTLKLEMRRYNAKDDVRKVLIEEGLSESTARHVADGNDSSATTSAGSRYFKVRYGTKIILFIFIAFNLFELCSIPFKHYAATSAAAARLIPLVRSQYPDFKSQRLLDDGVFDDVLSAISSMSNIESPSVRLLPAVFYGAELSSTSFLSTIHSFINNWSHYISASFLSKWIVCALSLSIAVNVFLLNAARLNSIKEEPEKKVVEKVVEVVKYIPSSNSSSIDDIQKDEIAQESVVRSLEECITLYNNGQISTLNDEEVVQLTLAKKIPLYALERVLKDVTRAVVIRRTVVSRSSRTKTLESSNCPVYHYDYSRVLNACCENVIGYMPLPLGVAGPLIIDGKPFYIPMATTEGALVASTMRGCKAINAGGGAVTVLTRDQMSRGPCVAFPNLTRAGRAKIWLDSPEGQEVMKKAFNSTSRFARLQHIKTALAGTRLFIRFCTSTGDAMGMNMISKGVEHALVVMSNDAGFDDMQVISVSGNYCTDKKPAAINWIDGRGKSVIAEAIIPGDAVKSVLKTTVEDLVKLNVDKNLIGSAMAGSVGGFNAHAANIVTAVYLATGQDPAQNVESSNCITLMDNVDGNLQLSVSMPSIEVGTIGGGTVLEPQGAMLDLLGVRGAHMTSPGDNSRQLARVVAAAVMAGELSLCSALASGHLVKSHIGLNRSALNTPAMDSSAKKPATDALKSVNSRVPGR
Briefly: Inhibition of Schizosaccharomyces pombe HMG-CoA reductase by spectrophotometry. Conditions: read-out: IC50. In outline:
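Membrane HMGR partially purified from S. pombe 972 h (YPD, 28 °C, 48 h) via centrifugation, Triton X-100 solubilization, 65 °C heat step, ammonium sulfate and calcium phosphate gel. Enzyme activated 37 °C 30 min, pre-incubated with compound (DMSO stocks 1–5 mM) 30 min at 37 °C. Assay: 200 µg enzyme, 0.13 mM HMG-CoA, 50 mM Tris-HCl pH 7.5; started with 0.13 mM NADPH; A340 decrease over 2 min; triplicate; IC50 derived.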

The subject of assay [17] is Mus musculus. Briefly: Hypolipidemic activity in high cholesterol diet fed ICR mouse assessed as reduction of HDL cholesterol level at 100 mg/kg/day, po after 12 hrs of last cholesterol challenge relative to control. Also noted: scale not given: the % may be the effect or the level left.

pIC50: −log10 of the molar value.

On to `CCCc1cc(OC)c(OCC(=O)OC)cc1O`, for which the Activity in the assay with Mus musculus [1] is reported as -18.89%; in the assay with Mus musculus [2], -53.34%; with Mus musculus [3], -55.91%; in the assay on Mus musculus [4], -38.63%; in the assay with Mus musculus [5], -68.32%; with Mus musculus [6], -29.15%. Further, the Activity is listed as -28.88% in the assay on Mus musculus [7]; -47.07% in the assay with Mus musculus [8]; -28.94% in the assay with Mus musculus [9]; -41.81% in the assay with Mus musculus [10]; -25.03% with Mus musculus [11]; -68.42% in the assay with Mus musculus [12]. Also, the Activity in the assay with Mus musculus [13] is reported as -23.15%; in the assay on Mus musculus [14], -74.14%; in the assay with Mus musculus [15] it was -68.42%; in the assay with Mus musculus [17], -13.45%. Further, the pIC50 in assay [16] is 4.18.

For `CCCc1cc(OC)c(OCC(=O)OC)cc1N`, the Activity is -36.04% with Mus musculus [1]; -41.4% with Mus musculus [2]; -24.98% with Mus musculus [3]; -15.45% in the assay with Mus musculus [4]; -69.1% with Mus musculus [5]; -11.21% in the assay with Mus musculus [6]. Besides, the Activity is on record as -41.1% in the assay with Mus musculus [7]; -22.14% in the assay on Mus musculus [8]; -24.22% in the assay with Mus musculus [9]; -31.54% in the assay with Mus musculus [10]; -26.23% in the assay on Mus musculus [11]; -12.22% with Mus musculus [12]. The Activity in the assay on Mus musculus [13] is given as -37.31%; in the assay on Mus musculus [14], -49.47%; in the assay on Mus musculus [15], -59.67%; in the assay on Mus musculus [17], -39.58%. The pIC50 in [16] was 4.03.

On to `CCCc1cc(OC)c(OCC(=O)O)cc1[N+](=O)[O-]`, for which the Activity with Mus musculus [1] was -79.36%; with Mus musculus [2], -47.12%; in the assay on Mus musculus [3] it was -47.72%; in the assay on Mus musculus [4], -10.09%; in the assay with Mus musculus [5] it was -51.59%; in the assay with Mus musculus [6], -21.86%. Besides, the Activity in the assay on Mus musculus [7] is recorded as -41.1%; with Mus musculus [8], -25.11%; with Mus musculus [9], -40.34%; in the assay on Mus musculus [10] it was -28.88%; in the assay with Mus musculus [11], -20.86%; in the assay on Mus musculus [12], -49.21%. Moreover, the Activity is recorded as -44.61% in the assay on Mus musculus [13], -50.22% in the assay on Mus musculus [14], -59.67% in the assay on Mus musculus [15] and -55.62% in the assay on Mus musculus [17]. Moreover, the pIC50 in assay [16] was 3.87.

For orientation: pIC50 means the negative decadic logarithm of the IC50, by convention in mol/L.

Source of the values: ChEMBL document CHEMBL1166015, “Design, synthesis, and docking of highly hypolipidemic agents: Schizosaccharomyces pombe as a new model for evaluating alpha-asarone-based HMG-CoA reductase inhibitors” (Bioorg Med Chem, 2010).
